PMC5730044 (International journal of medical microbiology : IJMM, 2014)
Values after ≈ are worked out from the molar mass of the structure shown.

Tests used:
[1] = system: pneumococcal NA of strain DSM20566; assay: Lectin-based hemagglutination; type: cell-based, S. pneumoniae; settings: minimal NA inhibitory concentration
[2] = system: pneumococcal NA of strain D39; assay: Lectin-based hemagglutination; type: cell-based, S. pneumoniae
[3] = system: pneumococcal NA of strain CJ9400; assay: Lectin-based hemagglutination; type: cell-based, S. pneumoniae; settings: minimal NA inhibitory concentration
[4] = target: recombinant NanA of DSM20566 (Streptococcus pneumoniae, UniProt P62575); type: biochemical, S. pneumoniae; settings: for mechanism of inhibition: rNanA, Lineweaver-Burk / SigmaPlot analysis
recombinant NanA of DSM20566, sequence (P62575 116-1035 limits assumed): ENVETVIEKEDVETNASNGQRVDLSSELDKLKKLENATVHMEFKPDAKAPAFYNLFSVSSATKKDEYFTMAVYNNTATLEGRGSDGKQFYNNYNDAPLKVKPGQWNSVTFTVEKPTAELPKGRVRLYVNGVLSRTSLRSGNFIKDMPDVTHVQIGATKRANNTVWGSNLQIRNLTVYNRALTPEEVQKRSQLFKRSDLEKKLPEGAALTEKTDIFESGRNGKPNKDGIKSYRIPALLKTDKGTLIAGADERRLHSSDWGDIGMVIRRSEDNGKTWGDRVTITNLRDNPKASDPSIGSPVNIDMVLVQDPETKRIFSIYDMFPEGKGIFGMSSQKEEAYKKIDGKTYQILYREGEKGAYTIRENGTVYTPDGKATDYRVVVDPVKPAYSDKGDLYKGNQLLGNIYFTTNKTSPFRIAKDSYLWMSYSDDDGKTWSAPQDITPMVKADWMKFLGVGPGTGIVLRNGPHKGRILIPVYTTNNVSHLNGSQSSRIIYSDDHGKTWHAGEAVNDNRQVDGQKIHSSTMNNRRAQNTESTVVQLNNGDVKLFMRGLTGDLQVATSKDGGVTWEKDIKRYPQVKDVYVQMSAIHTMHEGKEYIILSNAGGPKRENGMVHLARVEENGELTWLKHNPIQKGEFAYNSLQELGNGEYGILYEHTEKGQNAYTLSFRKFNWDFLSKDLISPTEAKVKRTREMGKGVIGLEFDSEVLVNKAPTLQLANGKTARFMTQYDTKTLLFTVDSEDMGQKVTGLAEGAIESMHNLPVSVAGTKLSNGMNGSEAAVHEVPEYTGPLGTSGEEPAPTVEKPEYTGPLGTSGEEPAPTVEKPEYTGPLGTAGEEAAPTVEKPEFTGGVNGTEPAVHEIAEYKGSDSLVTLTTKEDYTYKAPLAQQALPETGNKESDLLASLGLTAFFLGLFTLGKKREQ

[5] = system: S. pneumoniae DSM20566; assay: Biofilm inhibition assay; type: cell-based; settings: DSM20566, TSB, 24 h
[6] = system: S. pneumoniae D39; assay: Biofilm inhibition assay; type: cell-based; settings: D39, TSB, 24 h
[7] = system: S. pneumoniae DSM14378; assay: Biofilm inhibition assay; type: cell-based; settings: DSM14378, TSB, 24 h
[8] = system: S. pneumoniae CJ9400; assay: Biofilm inhibition assay; type: cell-based; settings: CJ9400, TSB, 24 h
[9] = system: S. pneumoniae CF6937; assay: Biofilm inhibition assay; type: cell-based; settings: CF6937, TSB, 24 h
[10] = system: S. pneumoniae BC7326; assay: Biofilm inhibition assay; type: cell-based; settings: BC7326, TSB, 24 h
[11] = system: S. pneumoniae CF8919; assay: Biofilm inhibition assay; type: cell-based; settings: CF8919, TSB, 24 h
[12] = system: S. pneumoniae PN8828; assay: Biofilm inhibition assay; type: cell-based; settings: PN8828, TSB, 24 h
[13] = system: S. pneumoniae BC57; assay: Biofilm inhibition assay; type: cell-based; settings: BC57, TSB, 24 h
[14] = system: S. pneumoniae DSM20566; assay: Minimal bactericidal concentration; type: cell-based; settings: viability reduced by ≥99.9%
[15] = system: S. pneumoniae D39; assay: Minimal bactericidal concentration; type: cell-based; settings: viability reduced by ≥99.9%
[16] = system: S. pneumoniae DSM14378; assay: Minimal bactericidal concentration; type: cell-based; settings: viability reduced by ≥99.9%
[17] = system: S. pneumoniae CJ9400; assay: Minimal bactericidal concentration; type: cell-based; settings: viability reduced by ≥99.9%
[18] = system: S. pneumoniae CF6937; assay: Minimal bactericidal concentration; type: cell-based; settings: viability reduced by ≥99.9%
[19] = system: S. pneumoniae BC7326; assay: Minimal bactericidal concentration; type: cell-based; settings: viability reduced by ≥99.9%
[20] = system: S. pneumoniae; assay: Bactericidal activity, studied pneumococci; type: cell-based
[21] = system: pneumococcal adherence to pulmonary epithelial A549 cells
[22] = target: viral NAs; settings: ref Collins et al., 2008; cited from earlier work
[23] = target: pneumococcal NA (Streptococcus pneumoniae, UniProt P62575); settings: ref Gut et al., 2011; cited from earlier work
pneumococcal NA, sequence (P62575 54-1006): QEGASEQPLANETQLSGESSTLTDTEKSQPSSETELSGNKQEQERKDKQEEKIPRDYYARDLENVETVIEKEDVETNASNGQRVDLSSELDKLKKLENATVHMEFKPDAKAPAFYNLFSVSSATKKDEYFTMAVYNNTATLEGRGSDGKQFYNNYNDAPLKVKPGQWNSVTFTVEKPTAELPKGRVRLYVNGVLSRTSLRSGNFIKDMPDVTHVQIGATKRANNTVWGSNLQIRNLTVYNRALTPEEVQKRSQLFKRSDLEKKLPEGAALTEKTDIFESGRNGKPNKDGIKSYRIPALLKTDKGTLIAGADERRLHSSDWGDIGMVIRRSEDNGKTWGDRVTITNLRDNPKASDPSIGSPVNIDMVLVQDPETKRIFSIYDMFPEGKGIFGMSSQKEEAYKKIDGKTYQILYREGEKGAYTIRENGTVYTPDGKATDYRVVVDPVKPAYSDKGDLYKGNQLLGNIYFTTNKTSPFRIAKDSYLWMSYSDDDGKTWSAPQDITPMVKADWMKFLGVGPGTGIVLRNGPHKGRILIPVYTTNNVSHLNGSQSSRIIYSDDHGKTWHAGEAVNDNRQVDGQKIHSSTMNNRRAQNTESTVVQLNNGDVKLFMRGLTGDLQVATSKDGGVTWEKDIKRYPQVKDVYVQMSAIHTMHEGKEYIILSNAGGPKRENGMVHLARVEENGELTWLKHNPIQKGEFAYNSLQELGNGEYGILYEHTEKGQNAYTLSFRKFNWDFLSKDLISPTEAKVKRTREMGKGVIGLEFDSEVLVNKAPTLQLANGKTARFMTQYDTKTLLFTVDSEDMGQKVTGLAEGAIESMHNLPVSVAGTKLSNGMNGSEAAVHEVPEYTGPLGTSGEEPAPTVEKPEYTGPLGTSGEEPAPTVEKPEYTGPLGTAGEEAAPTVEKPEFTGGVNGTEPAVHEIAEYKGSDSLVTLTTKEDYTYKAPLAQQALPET

[24] = Erythrocyte hemolysis assay; type: cell-based, human; settings: human, erythrocytes
[25] = system: human erythrocytes; assay: Erythrocyte hemolysis assay; type: cell-based; settings: observed in HA assay with D39 protein
[26] = system: S. pneumoniae DSM20566; assay: Broth microdilution assay; type: cell-based; settings: Streptococcus pneumoniae, DSM20566, 18 h, read-out: 90% minimal inhibitory concentration
[27] = system: S. pneumoniae D39; assay: Broth microdilution assay; type: cell-based; settings: Streptococcus pneumoniae, D39, 18 h, read-out: 90% minimal inhibitory concentration
[28] = system: S. pneumoniae DSM14378; assay: Broth microdilution assay; type: cell-based; settings: Streptococcus pneumoniae, DSM14378, 18 h, read-out: 90% minimal inhibitory concentration
[29] = system: S. pneumoniae CJ9400; assay: Broth microdilution assay; type: cell-based; settings: Streptococcus pneumoniae, CJ9400, 18 h, read-out: 90% minimal inhibitory concentration
[30] = system: S. pneumoniae CF6937; assay: Broth microdilution assay; type: cell-based; settings: Streptococcus pneumoniae, CF6937, 18 h, read-out: 90% minimal inhibitory concentration
[31] = system: S. pneumoniae BC7326; assay: Broth microdilution assay; type: cell-based; settings: Streptococcus pneumoniae, BC7326, 18 h, read-out: 90% minimal inhibitory concentration
[32] = system: S. pneumoniae CF8919; assay: Broth microdilution assay; type: cell-based; settings: Streptococcus pneumoniae, CF8919, 18 h, read-out: 90% minimal inhibitory concentration
[33] = system: S. pneumoniae PN8828; assay: Broth microdilution assay; type: cell-based; settings: Streptococcus pneumoniae, PN8828, 18 h, read-out: 90% minimal inhibitory concentration
[34] = system: S. pneumoniae BC57; assay: Broth microdilution assay; type: cell-based; settings: Streptococcus pneumoniae, BC57, 18 h, read-out: 90% minimal inhibitory concentration
[35] = system: S. pneumoniae; assay: Broth microdilution assay; type: cell-based; settings: Streptococcus pneumoniae, read-out: MIC90 values
Outline: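 Pneumococci were pre-grown in BHI with gentle shaking at 37°C for 4–5 h (mid-exponential), adjusted to McFarland 0.5 (1.5 × 10^8 cfu/mL) and diluted 50× in BHI. 50 µL bacteria plus 100 µL of two-fold compound dilutions (top 50 or 200 µM) in BHI were run in duplicate, overnight at 37°C, 5% CO₂. OD620 at 18 h minus 0 h was taken relative to no-compound growth control; MIC90 is 90% turbidity reduction.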

[36] = system: S. pneumoniae; assay: Biofilm inhibition assay; type: cell-based; settings: range among all tested strains
[37] = system: S. pneumoniae DSM20566 adherence to A549 cells; assay: Adherence inhibition assay on A549 cells; type: cell-based; settings: Streptococcus pneumoniae, DSM20566, A549, 1.5 h, read-out: concentration giving 50% reduction in adherence levels (AIC50)
[38] = system: S. pneumoniae PN8828 adherence to A549 cells; assay: Adherence inhibition assay on A549 cells; type: cell-based; settings: Streptococcus pneumoniae, A549, 1.5 h, read-out: concentration giving 50% reduction in adherence levels (AIC50)
[39] = system: A549 cells; assay: Cytotoxicity on confluent A549 cell monolayers; type: cell-based, human; settings: 12.50 μM, A549, 72 h
Outline: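 Three-day-old confluent A549 monolayers were exposed to two-fold serial compound dilutions in duplicate for 72 h at 37°C, 5% CO₂. Cells were washed, fixed and crystal violet-stained, and dye was eluted in citrate/HCl/ethanol buffer for OD550. Viability is relative to six untreated controls. CC50 comes from mean dose-response curves of at least three assays. Morphology at 12.5 µM was checked by phase-contrast microscopy.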

Structure (SMILES) | Inhibitory concentration (HA assay) [1] | Inhibitory concentration (HA assay) [3] | mechanism of inhibition [4] | 90% minimal biofilm inhibitory concentration [5] | 90% minimal biofilm inhibitory concentration [6] | 90% minimal biofilm inhibitory concentration [7] | 90% minimal biofilm inhibitory concentration [8] | 90% minimal biofilm inhibitory concentration [9] | 90% minimal biofilm inhibitory concentration [10] | 90% minimal biofilm inhibitory concentration [11] | 90% minimal biofilm inhibitory concentration [12] | 90% minimal biofilm inhibitory concentration [13] | Bactericidal concentration [14] | Bactericidal concentration [15] | Bactericidal concentration [16] | Bactericidal concentration [17] | Bactericidal concentration [18] | Bactericidal concentration [19] | other results
CCC(CC)O[C@@H]1C=C(C(=O)O)C[C@H](N)[C@H]1NC(C)=O [oseltamivir, Oseltamivir carboxylate] | 2.1 ± 1.3 µM | 0.3 ± 0.0 µM | competitively inhibited | > 50 µM | > 50 µM | > 50 µM | > 50 µM | > 50 µM | > 50 µM | > 50 µM | > 50 µM | > 50 µM | > 50 µM | > 50 µM | > 50 µM | > 50 µM | > 50 µM | > 50 µM | Inhibitory concentration (HA assay) ([2]; minimal NA inhibitory concentration, strain D39): 10.0 ± 0.0 µM; factor by which inhibitory activity on bacterial NAs is lower than on viral NAs ([4]; compared to viral NAs Ki of 0.32 nM): 1000; Ki ([4]; rNanA of DSM20566, MUNANA substrate): 230 nM; concentration up to which no inhibitory or bactericidal activity was exhibited ([20]; maximum tested concentration): > 50 µM; effect on adhesion of pneumococci to A549 cells (in words) ([21]; DSM20566 and PN8828): did not reduce pneumococcal adherence; Ki [22]: 0.32 nM; inhibitory potency to pneumococcal NA (in words) [23]: medium
COc1cc2oc(-c3ccc(O)cc3O)c(CC=C(C)C)c(=O)c2c(O)c1/C=C/C(C)C [artocarpin] | 7.7 ± 4.0 µM | 2.6 ± 1.1 µM | mixed-type inhibition | 2.88 ± 0.07 µM | 2.22 ± 0.76 µM | 2.37 ± 0.67 µM | 2.97 ± 0.13 µM | 2.73 ± 0.27 µM | 2.02 ± 0.62 µM | 1.15 ± 0.34 µM | 1.40 ± 0.07 µM | 2.35 ± 0.68 µM | 3.13 ± 0.00 µM | 2.50 ± 0.77 µM | 4.69 ± 1.98 µM | 2.74 ± 0.68 µM | 3.44 ± 1.53 µM | 3.32 ± 1.94 µM | activity in HA assay (in words) ([2]; reference strain D39): no activity; hemolysis at 3 h, 31.6 µM [24]: 20%; concentration at which erythrocytes were lysed [25]: b The erythrocytes were lysed in the presence of artocarpin at concentrations higher than 10 µM.; MIC [26]: 5.58 ± 0.97 µM (≈ 2.44 µg/mL); MIC [27]: 1.29 ± 0.31 µM (≈ 0.563 µg/mL); MIC [28]: 5.75 ± 0.13 µM (≈ 2.51 µg/mL); MIC [29]: 3.45 ± 2.05 µM (≈ 1.51 µg/mL); MIC [30]: 3.39 ± 2.1 µM (≈ 1.48 µg/mL); MIC [31]: 1.12 ± 0.37 µM (≈ 0.489 µg/mL); MIC [32]: 1.45 ± 0.01 µM (≈ 0.633 µg/mL); MIC [33]: 0.99 ± 0.48 µM (≈ 0.432 µg/mL); MIC [34]: 1.45 ± 0.04 µM (≈ 0.633 µg/mL); MIC90 [35]: 0.99 to 5.75 µM (≈ 0.432 to 2.51 µg/mL); mean MBIC90 values [36]: 1.15 to 2.97 µM; factor of reduction of viability of pneumococci ([20]; within 18 h): > 1000; IC50 [37]: 7500 nM; IC50 [38]: 4100 nM; cytotoxic effect (in words) [39]: no cytotoxic effect; effect on A549 cell viability under adherence assay conditions (in words) [21]: did not affect cell viability
